How the values were obtained:
[1] = Partition coefficient (logP); format: physicochemical; details: octanol/water
[2] = target: GABA-A receptor; anion channel; assay: In vitro inhibition of [3H]flunitrazepam binding to GABA-A Benzodiazepine receptor of rat cerebral cortex membranes; format: cell membranes, Membrane
How it was run: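 Washed rat cerebral cortex membranes (adult male Sprague-Dawley, 175–250 g) in 50 mM Tris-HCl pH 7.4, three wash spins at 20000g. Incubated with [3H]flunitrazepam (final 0.9–1.1 nM) and six to eight inhibitor concentrations for 120 min at 4 °C, then filtered. Nonspecific binding defined with Ro 15-1788 (10 μM). IC50 from sigmoid fit; mean of at least two determinations.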

Mus musculus = assay: In vivo anticonvulsant activity was determined in male NIH/Swiss mice after intraperitoneal administration; Antagonist; format: functional, organism-based
How it was run: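 Male NIH/Swiss mice (20–25 g) dosed ip with drug in 20% diluted Emulphor/80% saline, or vehicle. Antagonism run in groups of 10: test agent at various doses, diazepam (2.5 mg/kg) 15 min later, then PTZ challenge (80 mg/kg) after another 15 min. Seizures scored over 15 min. EC50 read graphically from percent convulsions versus log dose.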

| Structure (SMILES) | logP [1] | IC50 [2] | EC50 (Mus musculus) |
| --- | --- | --- | --- |
| CCOC(=O)c1[nH]cc2nc3ccc(O)cc3c-2c1COC | 1.44 | 0.9 nM | – |
| CCOC(=O)c1[nH]cc2nc3ccc(OC)cc3c-2c1COC | – | 0.5 nM | 1.25 mg/kg |
| CCOC(=O)c1cc2c3cc(OCc4ccccc4)ccc3nc-2c[nH]1 | – | 8.9 nM | – |
| CCOC(=O)c1ncc2c(c1CC)c1cc(OCc3ccccc3)ccc1n2C | – | > 5000 nM | – |
| CCOC(=O)c1cc2c3cc(OCc4ccccc4)ccc3n(C)c2cn1 | – | > 5000 nM | – |
| CCOC(=O)c1ncc2[nH]c3ccc(OCc4ccccc4)cc3c2c1COC | 3.97 | 1 nM | – |
| CCOC(=O)c1[nH]cc2nc3ccc(OCc4ccccc4)cc3c-2c1CC | – | 22 nM | – |
| CCOC(=O)c1ncc2c(c1COC)c1cc(OCc3ccccc3)ccc1n2C | – | 945 nM | – |
| CCOC(=O)c1ncc2[nH]c3ccccc3c2c1COC | – | 2.3 nM | 15 mg/kg |
